According to ChEMBL document CHEMBL2439995, “Synthesis and Evaluation of Quinazolone Derivatives as a New Class of c-KIT G-Quadruplex Binding Ligands” (ACS Med Chem Lett, 2013):
Calls of active or inactive are those of the source. No cut-off for these calls is given here.

Key:
[1] = system: MCF7; assay: Binding affinity to c-KIT1 mutant G-quadruplex DNA isolated from human MCF7 cells at 2.5 uM after 48 hrs by dual luciferase reporter gene assay; assay type: cell-based
Outline: (§1)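 MCF-7 cells transiently transfected with a luciferase plasmid carrying the full-length wild-type c-KIT promoter or its mutant, plus pRL-TK. Cells treated 48 h with compound at 2.5 µM or a range of concentrations. Firefly signal normalized to pRL-TK, expressed relative to untreated cells (100%). Triplicates, three independent experiments, standard error.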

[2] = system: MCF7; assay: Binding affinity to full length wild type c-KIT1 G-quadruplex DNA isolated from human MCF7 cells at 2.5 uM after 48 hrs by dual luciferase reporter gene assay; assay type: cell-based; outline: as §1
[3] = Binding affinity to F-c-KIT2-T G-quadruplex DNA (unknown origin) assessed as change in melting temperature at 5 uM by FRET assay
[4] = system: HGC-27; assay: Cytotoxicity against HGC27 cells assessed as cell viability after 48 hrs by MTT assay; assay type: functional, cell-based; conditions: Homo sapiens, HGC-27, 48 h
[5] = system: MCF7; assay: Binding affinity to full length wild type c-KIT2 G-quadruplex DNA isolated from human MCF7 cells at 2.5 uM after 48 hrs by dual luciferase reporter gene assay; assay type: cell-based; outline: as §1
[6] = Binding affinity to duplex DNA (unknown origin) up to 20 uM by surface plasmon resonance method
Outline: (§2)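 SPR binding to immobilized c-KIT1 G-quadruplex or duplex DNA, ligand injected at various concentrations, up to 20 µM. KD obtained by global fitting of the kinetic data to a 1:1 Langmuir binding model.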

[7] = Binding affinity to F-c-KIT1-T G-quadruplex DNA (unknown origin) assessed as change in melting temperature at 5 uM by FRET assay
[8] = Binding affinity to F10T duplex DNA (unknown origin) assessed as change in melting temperature at 5 uM by FRET assay
[9] = Binding affinity to biotinylated c-KIT1 G-quadruplex DNA (unknown origin) by surface plasmon resonance method; outline: as §2
[10] = system: MCF7; assay: Binding affinity to c-KIT2 mutant G-quadruplex DNA isolated from human MCF7 cells at 2.5 uM after 48 hrs by dual luciferase reporter gene assay; assay type: cell-based; outline: as §1
[11] = system: HGC-27; assay: Downregulation of c-KIT mRNA expression in HGC27 cells at 2.5 uM after 24 hrs by RT-PCR analysis relative to control; assay type: functional, Homo sapiens
Outline: (§3)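 HGC-27 gastric carcinoma cells treated 24 h at final 1.25, 2.5 or 5 µM. c-KIT mRNA quantified by RT-PCR against β-actin, relative to control.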

[12] = system: HGC-27; assay: Downregulation of c-KIT mRNA expression in HGC27 cells at 1.25 uM after 24 hrs by RT-PCR analysis relative to control; assay type: functional, Homo sapiens; outline: as §3
[13] = system: MCF7; assay: Binding affinity to full length wild type c-KIT1 G-quadruplex DNA isolated from human MCF7 cells at 5 uM after 48 hrs by dual luciferase reporter gene assay relative to control; assay type: cell-based; outline: as §1
[14] = system: MCF7; assay: Binding affinity to full length wild type c-KIT1 G-quadruplex DNA isolated from human MCF7 cells after 48 hrs by dual luciferase reporter gene assay; assay type: cell-based; outline: as §1
[15] = system: MCF7; assay: Binding affinity to c-KIT1 mutant G-quadruplex DNA isolated from human MCF7 cells at 5 uM after 48 hrs by dual luciferase reporter gene assay relative to control; assay type: cell-based; outline: as §1
[16] = Binding affinity to c-KIT1 G-quadruplex DNA (unknown origin) at 25 uM by CD spectrophotometric analysis
Outline: (§4)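 Circular dichroism spectra of 5 µM c-KIT1 or c-KIT2 oligonucleotide in 10 mM Tris–HCl, pH 7.2, 100 mM KCl, recorded with and without 25 µM ligand. Bands near 263 nm (positive) and 240 nm (negative) monitored.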

[17] = system: MCF7; assay: Binding affinity to c-KIT2 mutant G-quadruplex DNA isolated from human MCF7 cells at 5 uM after 48 hrs by dual luciferase reporter gene assay relative to control; assay type: cell-based; outline: as §1
[18] = system: MCF7; assay: Binding affinity to full length wild type c-KIT2 G-quadruplex DNA isolated from human MCF7 cells after 48 hrs by dual luciferase reporter gene assay; assay type: cell-based; outline: as §1
[19] = system: HGC-27; assay: Downregulation of c-KIT mRNA expression in HGC27 cells after 24 hrs by RT-PCR analysis relative to control; assay type: functional, cell-based; conditions: Homo sapiens; outline: as §3
[20] = system: MCF7; assay: Binding affinity to full length wild type c-KIT2 G-quadruplex DNA isolated from human MCF7 cells at 5 uM after 48 hrs by dual luciferase reporter gene assay relative to control; assay type: cell-based; outline: as §1
[21] = Binding affinity to c-KIT2 G-quadruplex DNA (unknown origin) at 25 uM by CD spectrophotometric analysis; outline: as §4
[22] = system: HGC-27; assay: Downregulation of c-KIT mRNA expression in HGC27 cells at 5 uM after 24 hrs by RT-PCR analysis relative to control; assay type: functional, Homo sapiens; outline: as §3

SMILES | ΔTm [3] | Activity [6] | ΔTm [7] | ΔTm [8] | Kd [9] | inhibition [1] | inhibition [2] | IC50 [4] | inhibition [5] | inhibition [10] | further results
CN1CCN(c2cc3nc(/C=C/c4ccc(NC(=O)CCN5CCCCC5)cc4)n(-c4ccccc4)c(=O)c3cc2F)CC1 | 12.6 °C | inactive | 10.7 °C | 0 °C | 0.916 µM | inactive | Active | 8.2 µM | Active | inactive | 
Cc1ccc(NC(=O)c2ccc(CN3CCN(C)CC3)cc2)cc1Nc1nccc(-c2cccnc2)n1 [IMATINIB] |  |  |  |  |  |  |  | 3.8 µM |  |  | 
CN1CCN(c2cc3nc(/C=C/c4ccc(NC(=O)CN5CCCCC5)cc4)n(-c4ccccc4)c(=O)c3cc2F)CC1 | 7.5 °C |  | 4.2 °C | 0.1 °C |  | inactive | Active | 1.3 µM | Active | inactive | 
CN1CCN(c2cc3nc(/C=C/c4ccc(C(=O)NCCN5CCCC5)cc4)n(-c4ccccc4)c(=O)c3cc2F)CC1 | 13.4 °C | inactive | 12.3 °C | 0.4 °C | 15.7 µM | inactive | Active | 17.2 µM | Active | inactive | 
CN1CCN(c2cc3nc(/C=C/c4ccc(C(=O)NCCCN5CCCC5)cc4)n(-c4ccccc4)c(=O)c3cc2F)CC1 | 16.8 °C | inactive | 15.9 °C | 0.4 °C | 1.99 µM | inactive | Active | 12.3 µM | Active | inactive | 

Further lines, with some results ahead:

ΔTm [3] | Activity [6] | ΔTm [7] | ΔTm [8] | Kd [9] | SMILES | inhibition [1] | inhibition [2] | IC50 [4] | inhibition [5] | inhibition [10] | further results
9.4 °C | inactive | 6.4 °C | 0 °C | 0.784 µM | CN1CCN(c2cc3nc(/C=C/c4ccc(NC(=O)CN5CCCC5)cc4)n(-c4ccccc4)c(=O)c3cc2F)CC1 | inactive | Active | 2.3 µM | Active | inactive | 
14.3 °C | inactive | 13.4 °C | 0.4 °C | 1.37 µM | CCN(CC)CCNC(=O)c1ccc(/C=C/c2nc3cc(N4CCN(C)CC4)c(F)cc3c(=O)n2-c2ccccc2)cc1 | inactive | Active | 8.6 µM | Active | inactive | Activity [11]: 10.4%; Activity [12]: 5.7%; inhibition [13]: 37%; inhibition [14]: Dose-dependent effect; inhibition [15]: 20%; Activity [16]: Active; inhibition [17]: 20%; inhibition [18]: Dose-dependent effect; Activity [19]: Dose-dependent effect; inhibition [20]: 37%; Activity [21]: Active; Activity [22]: 35.7%
12.4 °C | inactive | 11.3 °C | 0 °C | 1.88 µM | CN1CCN(c2cc3nc(/C=C/c4ccc(NC(=O)CCN5CCCC5)cc4)n(-c4ccccc4)c(=O)c3cc2F)CC1 | inactive | Active | 13.4 µM | Active | inactive | 
15.9 °C | inactive | 15.1 °C | 0.5 °C | 1.16 µM | CN(C)CCNC(=O)c1ccc(/C=C/c2nc3cc(N4CCN(C)CC4)c(F)cc3c(=O)n2-c2ccccc2)cc1 | inactive | Active | 21.2 µM | Active | inactive | 
13.6 °C | inactive | 11.1 °C | 0 °C | 0.612 µM | CCN(CC)CCC(=O)Nc1ccc(/C=C/c2nc3cc(N4CCN(C)CC4)c(F)cc3c(=O)n2-c2ccccc2)cc1 | inactive | Active | 6.8 µM | Active | inactive | Activity [11]: 22.8%; Activity [12]: 4.9%; inhibition [13]: 45%; inhibition [14]: Dose-dependent effect; inhibition [15]: 22%; Activity [16]: Active; inhibition [17]: 22%; inhibition [18]: Dose-dependent effect; Activity [19]: Dose-dependent effect; inhibition [20]: 45%; Activity [21]: Active; Activity [22]: 52.5%
7.8 °C |  | 5.5 °C | 0 °C |  | CCN(CC)CC(=O)Nc1ccc(/C=C/c2nc3cc(N4CCN(C)CC4)c(F)cc3c(=O)n2-c2ccccc2)cc1 | inactive | Active | 18.4 µM | Active | inactive | 
